From ChEMBL document CHEMBL1151724, “Sesquiterpene lactones from Gonospermum gomerae and G. fruticosum and their cytotoxic activities” (J Nat Prod, 2008)
pIC50: −log10 of the molar value. Activity calls are given as the source filed them. The rule behind the calls is not given here.

The compounds below were run on U-937 (assay: Cytotoxicity against human U937 cells after 72 hrs by MTT assay). Conditions: U-937, 72 h.
Type: functional, cell-based
Method in brief: (§1)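 Exponentially growing cells, 1 × 10^4 per well in RPMI 1640 with 10% FBS, treated with 0.3-100 µM for 72 h. DMSO at most 0.1% (v/v). Viability read by MTT reduction as absorbance at 570 nm and expressed as survival relative to control wells. IC50 obtained by curve fitting; means ± SE of three independent experiments, each in triplicate.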

| Structure (SMILES) | pIC50 |
| --- | --- |
| C=C1C(=O)O[C@H]2C[C@@]3(C)[C@H](OC(C)=O)CC[C@@](C)(O)[C@H]3[C@@H](O)[C@H]12 | < 4.00 |

These compounds were tested on SK-MEL-1 (assay: Cytotoxicity against human SK-MEL-1 cells after 72 hrs by MTT assay). Conditions: SK-MEL-1, 72 h.
Type: functional, cell-based
Method in brief: as §1

| Structure (SMILES) | pIC50 |
| --- | --- |
| C=C1C(=O)O[C@H]2C[C@@]3(C)[C@H](OC(C)=O)CC[C@@](C)(O)[C@H]3[C@@H](O)[C@H]12 | < 4.00 |

The compounds below were run on A549 (assay: Cytotoxicity against human A549 cells after 72 hrs by MTT assay). Conditions: A549, 72 h.
Type: functional, cell-based
Method in brief: as §1

| Structure (SMILES) | pIC50 |
| --- | --- |
| C=C1C(=O)O[C@H]2C[C@@]3(C)[C@H](OC(C)=O)CC[C@@](C)(O)[C@H]3[C@@H](O)[C@H]12 | < 4.00 |

What follows are compounds tested on HL-60 (assay: Cytotoxicity against human HL-60 cells after 72 hrs by MTT assay). Conditions: HL-60, 72 h.
Type: functional, cell-based
Method in brief: as §1

| Structure (SMILES) | pIC50 |
| --- | --- |
| C=C1C(=O)O[C@H]2C[C@@]3(C)[C@H](OC(C)=O)CC[C@@](C)(O)[C@H]3[C@@H](O)[C@H]12 | < 4.00 |

Each compound was assayed on HL-60 (assay: Induction of apoptosis in human HL-60 cells upto 30 uM after 48 hrs by flow cytometry). Conditions: not given.
Type: functional, cell-based
Method in brief: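 HL-60 cells exposed to 30 µM for 48 h. Hypodiploid (apoptotic) fraction quantified by flow cytometry; average ± SE of triplicate determinations from a representative experiment.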

| Structure (SMILES) | Activity |
| --- | --- |
| C=C1C[C@@H]2OC(=O)C(=C)[C@H]2[C@H](OC(=O)/C(C)=C\C)/C=C(\C)CCC1=O | inactive |
| C=C1C(=O)O[C@H]2C[C@@]3(C)[C@H](OC(C)=O)CCC(=C)[C@H]3[C@@H](OC(=O)/C(C)=C/C)[C@H]12 | inactive |
| C=C1C(=O)O[C@H]2C[C@@]3(C)[C@H](OC(C)=O)CC[C@@](C)(O)[C@H]3[C@@H](O)[C@H]12 | inactive |
